ChEMBL document CHEMBL1130111, “The chemistry of pseudomonic acid. 18. Heterocyclic replacement of the alpha,beta-unsaturated ester: synthesis, molecular modeling, and antibacterial activity” (J Med Chem, 1997)

Experiments:
[1] = tested on: Staphylococcus aureus; assay: minimum inhibitory concentration (MIC) against Staphylococcus aureus NCTC 6571.; format: functional
How it was run: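 Agar dilution MIC in blood agar base with 5% chocolated horse blood. Inoculum was an overnight nutrient broth culture, about 10^6 CFU per spot. Plates were incubated 18-24 h at 37 °C. MIC taken as the lowest concentration fully inhibiting growth.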

[2] = biological target: T1, Isoleucine--tRNA ligase (Staphylococcus aureus, UniProt P41972); assay: Inhibition concentration against isoleucyl tRNA synthetase from Staphylococcus aureus NCTC 6571
T1 sequence (P41972 whole entry): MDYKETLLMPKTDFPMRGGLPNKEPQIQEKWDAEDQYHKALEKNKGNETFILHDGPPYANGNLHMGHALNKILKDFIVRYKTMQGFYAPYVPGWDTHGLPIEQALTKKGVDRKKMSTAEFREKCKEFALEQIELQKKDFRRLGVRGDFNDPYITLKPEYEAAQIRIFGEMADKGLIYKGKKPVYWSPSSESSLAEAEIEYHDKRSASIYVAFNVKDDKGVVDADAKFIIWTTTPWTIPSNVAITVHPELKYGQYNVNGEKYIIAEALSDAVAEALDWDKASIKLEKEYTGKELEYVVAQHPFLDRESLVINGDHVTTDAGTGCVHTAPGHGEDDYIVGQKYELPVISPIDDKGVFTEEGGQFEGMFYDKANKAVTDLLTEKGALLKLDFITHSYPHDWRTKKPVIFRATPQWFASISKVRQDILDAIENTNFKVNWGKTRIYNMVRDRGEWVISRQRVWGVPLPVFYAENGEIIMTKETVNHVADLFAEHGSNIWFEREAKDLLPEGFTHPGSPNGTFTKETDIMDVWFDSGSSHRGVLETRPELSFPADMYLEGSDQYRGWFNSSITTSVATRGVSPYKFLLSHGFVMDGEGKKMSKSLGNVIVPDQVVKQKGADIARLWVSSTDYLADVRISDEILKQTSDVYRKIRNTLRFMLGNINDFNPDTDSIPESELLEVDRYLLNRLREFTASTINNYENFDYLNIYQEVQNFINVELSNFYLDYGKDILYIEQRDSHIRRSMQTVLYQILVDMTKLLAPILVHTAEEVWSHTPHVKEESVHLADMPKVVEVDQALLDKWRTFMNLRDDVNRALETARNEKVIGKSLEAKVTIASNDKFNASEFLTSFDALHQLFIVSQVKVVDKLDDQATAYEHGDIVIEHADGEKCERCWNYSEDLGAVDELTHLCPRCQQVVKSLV
How it was run: (§1)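 IRS extracted from S. aureus grown to late stationary phase in shake flasks (Nutrient Broth No. 2). Cells were sonicated with lysostaphin, DNase-treated, dialysed against 20 mM Tris-HCl pH 8 with 5 mM MgCl2 and 2 mM DTT, then ultracentrifuged. Compound was preincubated with enzyme 5 min. Charging of E. coli tRNA with 4.8 µM [U-14C]-isoleucine and 5 mg/mL ATP was run 10 min at 37 °C. IC50 taken as 50% inhibition of 14C-Ile incorporation.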

[3] = biological target: T2, Isoleucine--tRNA ligase (Staphylococcus aureus) (UniProt P41972); assay: (§2) Inhibition concentration against Isoleucyl-tRNA synthetase from Staphylococcus aureus NCTC 6571; conditions: concentration not given here; how it was run: as §1
T2 sequence (whole entry): T1 sequence (P41972 whole entry)

[4] = biological target: T1, Isoleucine--tRNA ligase; assay: as §2; how it was run: as §1

C[C@H]([C@@H]1O[C@H]1C[C@H]1CO[C@@H](Cc2csc(-c3ccccc3)n2)[C@H](O)[C@@H]1O)[C@H](C)O
MIC [1]: >64 ug m1 l-1 | IC50 [2]: 14.3 nM

C[C@H]([C@@H]1O[C@H]1C[C@H]1CO[C@@H](Cc2cc(-c3ccccc3)on2)[C@H](O)[C@@H]1O)[C@H](C)O
MIC [1]: >64 ug m1 l-1 | inhibition [3]: 17%

C[C@H]([C@@H]1O[C@H]1C[C@H]1CO[C@@H](Cc2ncc(-c3ccccc3)o2)[C@H](O)[C@@H]1O)[C@H](C)O
MIC [1]: >64 ug m1 l-1 | inhibition [3]: 0%

C[C@H]([C@@H]1O[C@H]1C[C@H]1CO[C@@H](Cc2nnc(-c3ccccc3)o2)[C@H](O)[C@@H]1O)[C@H](C)O
MIC [1]: 8 ug m1 l-1 | IC50 [4]: 5.19 nM

C[C@H]([C@@H]1O[C@H]1C[C@H]1CO[C@@H](Cc2cc(-c3ccccc3)no2)[C@H](O)[C@@H]1O)[C@H](C)O
MIC [1]: 4 ug m1 l-1 | IC50 [4]: 13.1 nM

C[C@H]([C@@H]1O[C@H]1C[C@H]1CO[C@@H](Cc2nc(-c3ccccc3)no2)[C@H](O)[C@@H]1O)[C@H](C)O
MIC [1]: 4 ug m1 l-1 | IC50 [4]: 1.73 nM

C/C(=C\C(=O)OCCCCCCCCC(=O)O)C[C@@H]1OC[C@H](C[C@@H]2O[C@H]2[C@@H](C)[C@H](C)O)[C@@H](O)[C@H]1O [MUPIROCIN]
MIC [1]: 0.13 ug m1 l-1 | IC50 [4]: 1.7 nM

C[C@H]([C@@H]1O[C@H]1C[C@H]1CO[C@@H](Cn2nnc(-c3ccccc3)n2)[C@H](O)[C@@H]1O)[C@H](C)O
MIC [1]: 8 ug m1 l-1 | IC50 [4]: 8.9 nM

C[C@H]([C@@H]1O[C@H]1C[C@H]1CO[C@@H](Cc2cnc(-c3ccccc3)o2)[C@H](O)[C@@H]1O)[C@H](C)O
MIC [1]: 2 ug m1 l-1 | IC50 [4]: 4.71 nM

CCOC(=O)/C=C(\C)C[C@@H]1OC[C@H](C[C@@H]2O[C@H]2[C@@H](C)[C@H](C)O)[C@@H](O)[C@H]1O
MIC [1]: 0.5 ug m1 l-1 | IC50 [4]: 2.95 nM
